Test results published in ChEMBL document CHEMBL1145471, “Small molecule regulators of autophagy identified by an image-based high-throughput screen” (Proc Natl Acad Sci U S A, 2007).
The source made the active and inactive calls. The calls are words filed in the database; no cut-off is given here.

Assays:
[1] = tested on: H4; test: Increase in light chain 3-GFP+ autophagosome vesicle area per cell in human H4 cells at 5.7 uM after 24 hrs by high throughput fluorescence microscopy relative to control; format: functional
Outline: (§1)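 H4 cells stably expressing LC3-GFP, seeded in 96-well plates and exposed to compound for 24 h; fixed in 4% paraformaldehyde, nuclei stained with 3 μg/ml DAPI. Automated fluorescence microscopy scored number, size and intensity of LC3-GFP spots; values expressed relative to DMSO-treated wells, rapamycin positive control. Triplicate wells, mean ± SD; experiments repeated three times.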

[2] = tested on: H4; test: Increase in light chain 3-GFP+ autophagosome vesicle number per cell in human H4 cells at 5.7 uM after 24 hrs by high throughput fluorescence microscopy relative to control; format: functional
Outline: (§2)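 H4 cells stably expressing LC3-GFP, kept in DMEM/10% FBS at 37°C, 5% CO2, were seeded in 96-well plates and exposed to compound for 24 h. Cells were then fixed in 4% paraformaldehyde and stained with 3 μg/ml DAPI. Automated fluorescence microscopy scored the number, size and intensity of LC3-GFP spots. Values are percent of DMSO wells, in triplicate, mean ± SD. Rapamycin served as positive control.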

[3] = tested on: H4; test: Increase in light chain 3-GFP+ autophagosome vesicle intensity per cell in human H4 cells at 5.7 uM after 24 hrs by high throughput fluorescence microscopy relative to control; format: functional; outline: as §1
[4] = tested on: H4; test: Effect on FYVE-RFP+ vesicle intensity per cell in human H4 cells after 2 hrs relative to control; format: functional; set-up: concentration or dose not given beside the values
Outline: (§3)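 H4 cells stably expressing FYVE-RFP (H4-FYVE), grown in DMEM with 10% FBS, penicillin/streptomycin and 2 mM L-glutamine at 37°C, 5% CO2, seeded in 96-well plates and exposed to compound. Fixed in 4% paraformaldehyde, nuclei stained with 3 μg/ml DAPI, FYVE-RFP+ vesicles quantified by high-throughput fluorescence microscopy against DMSO control. Triplicate wells, mean ± SD.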

[5] = tested on: H4; test: Effect on FYVE-RFP+ vesicle intensity per cell in human H4 cells after 4 hrs relative to control; format: functional; set-up: concentration or dose not given beside the values; outline: as §3
[6] = tested on: H4; test: Effect on FYVE-RFP+ vesicle intensity per cell in human H4 cells after 8 hrs relative to control; format: functional; set-up: concentration or dose not given beside the values; outline: as §3
[7] = tested on: H4; test: Increase in long-lived protein degradation in human H4 cells after 1 hr relative to control; format: functional; set-up: concentration or dose not given beside the values
[8] = tested on: H4; test: Increase in long-lived protein degradation in human H4 cells after 2 hrs relative to control; format: functional; set-up: concentration or dose not given beside the values
[9] = tested on: H4; test: Increase in long-lived protein degradation in human H4 cells after 4 hrs relative to control; format: functional; set-up: concentration or dose not given beside the values
[10] = tested on: H4; test: Increase in long-lived protein degradation in human H4 cells after 24 hrs relative to control; format: functional; set-up: concentration or dose not given beside the values
[11] = tested on: H4; test: Induction of light chain 3-GFP level in human H4 cells at 5.7 uM after 24 hrs by high throughput fluorescence microscopy relative to control; format: functional; outline: as §2
[12] = tested on: H4; test: Increase in ratio of light chain 3 subunit 2 to light chain 3 subunit 1 in human H4 cells at 4.8 uM after 4 hrs by Western blot; format: functional, cell-based
Outline: (§4)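 H4 cells were treated with each compound for 4 h, then lysed. Lysates were immunoblotted with anti-LC3 antibody, with actin as loading control. LC3II and LC3I bands were compared as an LC3II/LC3I ratio.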

[13] = biological target: T1, Serine/threonine-protein kinase mTOR (Homo sapiens, UniProt P42345); test: Effect on mTOR phosphorylation in human H4 cells at 4.8 uM after 4 hrs; format: cell-based
Outline: (§5)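 H4 cells exposed to compound for 4 h. Lysates analysed by Western blot with anti-phospho and anti-total mTOR antibodies, with actin as loading control. Rapamycin served as reference.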

[14] = tested on: H4; test: Increase in light chain 3-GFP+ autophagosome vesicle number per cell in human H4 cells at 4.8 uM after 24 hrs by high throughput fluorescence microscopy relative to control; format: functional
Outline: (§6)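 H4 cells stably expressing LC3-GFP were grown in DMEM with 10% FBS and 2 mM L-glutamine at 37°C, 5% CO2. They were exposed to each compound for 24 h, with DMSO as negative and rapamycin as positive control. Cells were then fixed in 4% paraformaldehyde and stained with 3 μg/ml DAPI. High-throughput fluorescence imaging scored LC3-GFP spot number, size and intensity, expressed relative to DMSO. Mean ± SD of triplicates; experiments repeated three times.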

[15] = tested on: H4; test: Increase in light chain 3-GFP+ autophagosome vesicle area per cell in human H4 cells at 4.8 uM after 24 hrs by high throughput fluorescence microscopy relative to control; format: functional
Outline: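 H4 cells stably expressing LC3-GFP, seeded in 96-well plates and exposed to compound for 24 h; screening concentrations were 3–12 μM, with rapamycin 0.22 μM and bafilomycin A1 0.40 μM. Cells fixed in 4% paraformaldehyde and stained with 3 μg/ml DAPI. Number, size and intensity of LC3-GFP spots measured by high-throughput fluorescence microscopy and expressed as percent of DMSO-treated wells. Rapamycin was the positive control. Triplicate wells, mean ± SD; experiments repeated three times.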

[16] = tested on: H4; test: Increase in light chain 3-GFP+ autophagosome vesicle intensity per cell in human H4 cells at 4.8 uM after 24 hrs by high throughput fluorescence microscopy relative to control; format: functional; outline: as §6
[17] = tested on: H4; test: Increase in FYVE-RFP+ vesicle intensity per cell in human H4 cells after 2 hrs relative to control; format: functional; set-up: concentration or dose not given beside the values; outline: as §3
[18] = tested on: H4; test: Increase in FYVE-RFP+ vesicle intensity per cell in human H4 cells after 4 hrs relative to control; format: functional; set-up: concentration or dose not given beside the values; outline: as §3
[19] = tested on: H4; test: Increase in FYVE-RFP+ vesicle intensity per cell in human H4 cells after 8 hrs relative to control; format: functional; set-up: concentration or dose not given beside the values; outline: as §3
[20] = tested on: H4; test: Induction of light chain 3-GFP level in human H4 cells at 4.8 uM after 24 hrs by high throughput fluorescence microscopy relative to control; format: functional
Outline: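 H4 cells stably expressing LC3-GFP, grown in DMEM with 10% FBS, penicillin/streptomycin and 2 mM L-glutamine at 37°C, 5% CO2. Cells were seeded in 96-well plates and exposed to library compounds at 3–12 μM for 24 h, then fixed in 4% paraformaldehyde and stained with 3 μg/ml DAPI. LC3-GFP spot number, size and intensity were measured by high-throughput fluorescence microscopy and expressed relative to DMSO. Triplicates, mean ± SD.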

[21] = tested on: H4; test: Increase in ratio of light chain 3 subunit 2 to light chain 3 subunit 1 in human H4 cells at 5.3 uM after 4 hrs by Western blot; format: functional, cell-based; outline: as §4
[22] = tested on: H4; test: Reduction of poly(Q) level in human H4 cells expressing EGFP-Q79-HA after 24 hrs; format: functional, cell-based
Outline: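 H4 cells were transiently transfected with an EGFP-Q79-HA expression vector. The medium was replaced 6 h after transfection and compounds were added. Poly(Q) was detected with anti-HA antibody.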

[23] = biological target: T1, Serine/threonine-protein kinase mTOR; test: Effect on mTOR phosphorylation in human H4 cells at 5.3 uM after 4 hrs; format: cell-based; outline: as §5
[24] = tested on: H4; test: Increase in light chain 3-GFP+ autophagosome vesicle number per cell in human H4 cells at 5.3 uM after 24 hrs by high throughput fluorescence microscopy relative to control; format: functional; outline: as §2
[25] = tested on: H4; test: Increase in light chain 3-GFP+ autophagosome vesicle area per cell in human H4 cells at 5.3 uM after 24 hrs by high throughput fluorescence microscopy relative to control; format: functional; outline: as §1
[26] = tested on: H4; test: Increase in light chain 3-GFP+ autophagosome vesicle intensity per cell in human H4 cells at 5.3 uM after 24 hrs by high throughput fluorescence microscopy relative to control; format: functional; outline: as §1
[27] = tested on: H4; test: Induction of light chain 3-GFP level in human H4 cells at 5.3 uM after 24 hrs by high throughput fluorescence microscopy relative to control; format: functional; outline: as §2

**Q.** For `CC(C)(O)[C@H]1O[C@H]2CC[C@@]3(C)[C@@](O)(CC[C@H]4Cc5c([nH]c6ccccc56)[C@@]43C)C2=CC1=O` [PAXILLINE], which Activity [1] is on record?
**A.** 185.52%

**Q.** And the Activity [2]?
**A.** 162.66%

**Q.** And the Activity [3]?
**A.** 205.83%

**Q.** What about the Activity [4] of the same compound?
**A.** 100.56%

**Q.** And the Activity [5]?
**A.** 52.37%

**Q.** What about the Activity [6] of the same compound?
**A.** 56.82%

**Q.** What about the Activity [7] of the same compound?
**A.** 100.56%

**Q.** What about the Activity [8] of the same compound?
**A.** 112.34%

**Q.** What about the Activity [9] of the same compound?
**A.** 106.27%

**Q.** And the Activity [10]?
**A.** 102.35%

**Q.** And the Activity [11]?
**A.** 119.79%

**Q.** What does the source list for `COC(=O)C1=C(C)NC(C)=C(C(=O)OCCN(C)Cc2ccccc2)C1c1cccc([N+](=O)[O-])c1` (stereo not drawn) [NICARDIPINE]?
**A.** Activity [12]: Active; Activity [13]: inactive; Activity [14]: 169.02%; Activity [15]: 197.46%; Activity [16]: 229.64%; Activity [17]: 132.05%; Activity [18]: 112.51%; Activity [19]: 104.77%; Activity [7]: 84.62%; Activity [8]: 126.59%; Activity [9]: 122.6%; Activity [10]: 121.03%; Activity [20]: 131.58%

**Q.** Which results are given for `O=C1NCN(c2ccccc2)C12CCN(CCCC(c1ccc(F)cc1)c1ccc(F)cc1)CC2` [FLUSPIRILENE]?
**A.** Activity [21]: Active; Activity [22]: Dose-dependent effect; Activity [23]: inactive; Activity [24]: 309.6%; Activity [25]: 532.51%; Activity [26]: 1593.16%; Activity [17]: 224.98%; Activity [18]: 142.15%; Activity [19]: 108.53%; Activity [7]: 93.82%; Activity [8]: 143.17%; Activity [9]: 144.79%; Activity [10]: 145.5%; Activity [27]: 143.3%
